# Hits are enriched below; roughly 1.8% of the tested compounds scored in any of these assays.
# Efflux pump inh = antifungal efflux pump inhibition, Nile Red retention; S. cerevisiae Candida pump triplex; inhibition, % at 10 µM; actives 0.44% (n = 330,000); AID 485275;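 active means plate passing quality check with inhibition over a set limit, or well fluorescence over plate mean plus 4 SD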;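 further: Nile Red retained in pooled yeast measured as flow cytometry median fluorescence; 0% = buffer negative control and 100% = Enniatin B positive control; higher means more Nile Red kept so more efflux inhibition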
# Statin myotox sup = suppressors of simvastatin-induced myotoxicity in C2C12 myotubes; ATP luminescence, 48 h; scaled: DMSO 0, geranylgeraniol control 100; rescue of ATP level, % at 7.49 µM; actives 0.78% (n = 330,000); AID 602340;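 active means mean ATP rescue above about 67%, or every replicate alone reaching that limit, limit read from the data, passing the limit was not always enough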;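 further: myotubes were challenged with 10 µM simvastatin during compound exposure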
# Cneo AK release = Cryptococcus neoformans lysis via adenylate kinase release; C. neoformans lysis, adenylate kinase release luminescence, 4 h; normalised: neutral wells 0, clomiphene wells 100; lysis activity, % at 15 µM; actives 0.2% (n = 360,000); AID 651654;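 active means mean lysis activity across replicates of at least 80%, whatever share of replicates individually reach that level; inactive means mean lysis activity below 80%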
#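 read-out = cell lysis signal | test system = log-phase Cryptococcus neoformans yeast cells | input = cells at 5 × 10^6 per mL | medium = fresh YPD growth medium | signal = luminescent adenylate kinase detection reagent | timing = 4 h at 37 °C static, read 1 h later | dosing = single dose | controls = Clomiphene as positive lysis control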
# SUMO Mot1 rescue = blocks SUMOylation pathway, rescuing yeast Mot1-301 growth; S. cerevisiae Mot1-301 growth rescue, ATP luminescence, 38.5C; percent above DMSO median, 100 means doubled; growth rescue, % at 18.8 µM; actives 1% (n = 320,000);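 active means every valid replicate shows activation above 250% relative to neutral control wells; inactive means the rest, any valid replicate at or below 250%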;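 further: OY570 slx delta 5 strain wells were the positive control but not used for scaling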
# Cmpd fluor yeast = compound fluorescence in yeast efflux pump counter-screen. shares compounds with Efflux pump inh. actives 4% (n = 1,700). fluorescence ratio to DMSO, % at 10 µM. S. cerevisiae AD/pABC3, flow cytometry;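 active means fluorescence ratio to DMSO above its plate's cutoff, the plate mean ratio plus 5 SD, cut at about 210% in these data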;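 further: unstained yeast with no Nile Red so the signal is compound autofluorescence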
# Mdr1 pump inh = inhibitors of Candida albicans Mdr1 efflux pump | shares compounds with Efflux pump inh | actives 1% (n = 1,700) | S. cerevisiae AD/CaMDR1, Nile Red efflux, flow cytometry | inhibition, % at 10 µM; in the data active means inhibition above about 26%;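 further: 0% = DMSO vehicle and 100% = reference inhibitor; higher means more Nile Red retained so more efflux inhibition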
# CaCdr2 efflux inh = blocks the Candida albicans Cdr2 efflux pump in yeast; Nile Red retention ratio vs DMSO, % at 10 µM; S. cerevisiae AD/CaCDR2, Nile Red retention, flow cytometry; shares compounds with Efflux pump inh; AID 588520; actives 4% (n = 1,700); in the data active means Nile Red retention ratio vs DMSO above about 190%;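 further: higher ratio means more blocking of Cdr2 efflux of the dye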
# Cdr1 pump inh = inhibitors of Candida albicans Cdr1 efflux pump. shares compounds with Efflux pump inh. actives 1% (n = 1,700). inhibition, % at 10 µM. S. cerevisiae AD/CaCDR1, Nile Red efflux, flow cytometry;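 active means inhibition above the screen-wide mean plus twice its standard deviation, cut at about 32% in these data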
# Active calls of the source: *; / = not tested or not shown; + = active, no number.
SMILES,Efflux pump inh,Statin myotox sup,Cneo AK release,SUMO Mot1 rescue,Cmpd fluor yeast,Mdr1 pump inh,CaCdr2 efflux inh,Cdr1 pump inh
COCCNC(=O)C[C@@H]1C[C@H]2c3cc(NC(=O)C4CCOCC4)ccc3O[C@H]2[C@@H](CO)O1,/,3.6,1.4,/,/,/,/,/
C[C@H]1CN([C@@H](C)CO)C(=O)c2cccc(NC(=O)C3CC3)c2O[C@H]1CN(C)C(=O)Nc1ccc(F)cc1,/,-6.4,13.0,/,/,/,/,/
CC(CCc1ccco1)N(C)S(=O)(=O)c1csc(C(N)=O)c1 (centres undefined),0.2,10.2,-1.8,-16.2,/,/,/,/
C[C@@H]1CCCCO[C@H](CN(C)C(=O)c2ccccc2)[C@H](C)CN([C@H](C)CO)C(=O)c2cc(NS(=O)(=O)c3cccs3)ccc2O1,/,42.5,-1.8,/,/,/,/,/
Cc1ccccc1SCC(=O)Nc1cc(S(=O)(=O)N2CCOCC2)ccc1N1CCOCC1,0.8*,/,0.2,4.1,107.9,-0.1,110.3,0.0
O=C(c1cc(COc2cccc(C(F)(F)F)c2)on1)N1CCC(c2ccncc2)CC1,0.5*,-17.5,-1.6,297.9,146.1,3.5,206.4*,2.6
Cc1onc(-c2c(F)cccc2Cl)c1C(=O)NC(=S)NC1CCS(=O)(=O)C1 (centres undefined),6.5*,/,-1.8,-9.4,92.1,-0.2,112.0,-0.1
Cc1ccccc1NC(=O)CSc1ccc(-c2ccc(-n3cccn3)cc2)nn1,-0.1,4.4,0.3,-2.3,/,/,/,/
N#C/C(=C\c1ccc([N+](=O)[O-])o1)c1nc2ccccc2[nH]1,5.1*,/,/,357.0*,+,3.7,477.7*,2.4
CN(C)c1ccc(/C=N/NC(=O)c2nnn(-c3nonc3N)c2COc2ccc(F)cc2)cc1,0.1,2.5,1.3,-2.7,91.0,-0.1,114.4,0.0
COc1cccc(C(=O)O/N=C(\N)c2ccncc2)c1OC,12.6*,/,/,-0.2,97.6,-0.3,107.2,-0.1
NC1=NC[C@H](Cc2ccc(O)cc2)N1CC1CCCCC1,-0.1,3.5,-0.6,5.9,101.4,0.1,95.6,-0.1
Fc1ccccc1NC(=S)NN(Cc1ccccc1)c1ccccc1,-0.2,/,/,/,/,/,/,/
Cn1cc(Br)c(C(=O)Nc2sc3c(c2C#N)CCC3)n1,-0.1,/,0.0,-8.5,105.6,-0.5,112.4,0.1
Cc1ccc(NC(=S)N(Cc2cccs2)Cc2cc3cccc(C)c3[nH]c2=O)cc1,8.9*,/,/,-12.4,103.4,-0.2,96.0,0.2
CN(CC(=O)Nc1ccc(Cl)c(C(F)(F)F)c1)S(=O)(=O)c1cnc[nH]1,/,3.8,-1.1,/,/,/,/,/
Cn1cnc2cc(NC(=O)c3ccco3)ccc21,0.0,-6.3,-16.9,476.1,/,/,/,/
CCN(C(=O)COC(=O)c1cc(S(=O)(=O)N2CCOCC2)c(Cl)cc1Cl)C1CCS(=O)(=O)C1 (centres undefined),0.9*,/,/,-2.7,107.8,0.0,87.3,-0.1
CC(C)NC(=O)N(C)C[C@@H]1Oc2ncc(-c3cc4ccccc4o3)cc2C(=O)N([C@H](C)CO)C[C@@H]1C,/,1.5,2.1,/,/,/,/,/
CCOc1ccc(/C=N/NC(=O)c2nnn(-c3nonc3N)c2COc2ccc(F)cc2)cc1,0.1,/,/,-1.3,102.6,-0.1,103.0,0.0
CCC(C)C(=O)Nc1nnc(CCc2ccccc2)s1 (centres undefined),1.2*,1.6,7.6,36.2,106.8,0.0,95.4,-0.2
OC(c1ccc(OCc2ccccc2)cc1)c1nnc(-c2ccccc2)o1 (centres undefined),-0.1,/,7.5,/,/,/,/,/
C=CCN1C(=O)/C(=C\c2cccc(OC(=O)c3ccco3)c2)SC1=S,-0.1,2.6,2.4,3.8,/,/,/,/
CCSc1cc(N2CCCC2)nc(-c2ccc(C)cc2)n1,-0.4,/,/,-4.1,109.9,-0.1,103.6,0.0
COCCn1c(C)cc(C(=O)CSc2nc(C)nc3sc4c(c23)CCC4)c1C,1.6*,-15.6,-0.5,294.8,110.0,0.3,111.6,0.3
SMILES,Efflux pump inh,Statin myotox sup,Cneo AK release,SUMO Mot1 rescue,Cmpd fluor yeast,Mdr1 pump inh,CaCdr2 efflux inh,Cdr1 pump inh
NC1=NC[C@H](Cc2ccc(O)cc2)N1CCc1cccc(F)c1,0.0,12.5,5.1,-4.4,90.1,-0.3,85.2,-0.2
COC(=O)c1c(NC(=O)c2ccco2)sc(C(=O)N2CCCC2)c1C,0.0,-3.6,-0.9,-12.0,/,/,/,/
Cc1ccc(-c2nnc(Nc3ccc4c(c3)OCO4)c3ccccc23)cc1S(=O)(=O)NCCO,12.7*,/,-2.0,-12.6,105.8,-0.1,107.2,-0.1
C[C@H](CO)N1C[C@H](C)[C@H](CN(C)CC2CCCCC2)Oc2ccc(NC(=O)CCC(F)(F)F)cc2C1=O,/,-21.6,2.1,/,/,/,/,/
C/C(=N\NC(=O)c1nnn(-c2nonc2N)c1COc1ccc(F)cc1)c1ccc(Cl)cc1,0.1,/,/,-8.5,99.0,-0.3,109.4,0.0
C[C@@H](O)C#Cc1ccc([C@H]2[C@H]3CN(CC4CCOCC4)CCCCN3[C@H]2CO)cc1,/,/,0.2,/,/,/,/,/
O=c1oc2ccccc2c(N2CCCCC2)c1[N+](=O)[O-],1.2*,/,-1.0,-19.1,99.8,-0.2,97.7,-0.1
CCOCCCNC(=O)C1CC(=O)N(CCc2ccccc2)C1 (centres undefined),0.0,1.7,-1.9,-14.8,/,/,/,/
COc1ccc(CC(=O)Nc2ccc(NC(=O)c3ccc(Br)cc3)cc2)cc1OC,0.8*,2.7,-1.7,1.9,98.9,-0.3,98.1,0.1
Cn1ccc(C(=O)Nc2sc3c(c2C#N)CCC3)n1,0.0,1.3,-0.5,40.1,105.7,-0.7,97.5,-0.1
Cc1ccc2nc(/C(C#N)=C\c3ccc([N+](=O)[O-])o3)[nH]c2c1,17.7*,-176.1,-0.5,72.0,+,7.7,+,0.4
Cc1ccc(S(=O)(=O)Cn2nnnc2C(CC(C)C)N2CCN(c3ccccc3)CC2)cc1 (centres undefined),0.9*,2.0,1.5,-14.2,107.2,-0.1,107.2,0.0
C/C(=N\NC(=O)CSCc1ccccc1Br)c1cccc([N+](=O)[O-])c1,6.5*,/,-2.1,-0.2,100.3,-0.2,96.3,0.0
CN(C)CCNS(=O)(=O)c1ccc(N2CCN(c3ccc(F)cc3)CC2)c([N+](=O)[O-])c1,11.4*,/,/,-0.8,82.2,0.0,95.4,-0.3
O=C1C=C(O)C(n2cncn2)C(c2cc(F)ccc2F)C1 (centres undefined),0.3,/,/,-12.6,/,/,/,/
CCC1(c2ccccc2)NC(=O)N(CC(=O)N(C)Cc2c(F)cccc2Cl)C1=O (centres undefined),-0.2,8.7,0.2,0.7,/,/,/,/

# Screens deposited in PubChem by several laboratories.
